Laboratory results published in ChEMBL document CHEMBL1155876 (J Med Chem, 2008).

How the values were obtained:
[1] = biological target: Hepatocyte growth factor receptor (Homo sapiens) (UniProt P08581); assay: Inhibition of human Met assessed as residual enzyme activity at 0.1 uM
[2] = biological target: Discoidin domain-containing receptor 2 (Homo sapiens) (UniProt Q16832); assay: Inhibition of human DDR2 kinase assessed as residual enzyme activity at 0.1 uM
[3] = biological target: Serine/threonine-protein kinase MARK2 (Homo sapiens) (UniProt Q7KZI7); assay: Inhibition of human PAR-1Balpha kinase assessed as residual enzyme activity at 0.1 uM
[4] = biological target: Serine/threonine-protein kinase Nek6 (Homo sapiens) (UniProt Q9HC98); assay: Inhibition of human NEK6 kinase assessed as residual enzyme activity at 0.1 uM
Homo sapiens [5] = species on record: Homo sapiens; assay: Inhibition of human ALK4 assessed as residual enzyme activity at 0.1 uM
[6] = biological target: Casein kinase I isoform delta (Homo sapiens) (UniProt P48730); assay: Inhibition of human CK1delta kinase assessed as residual enzyme activity at 0.1 uM
[7] = biological target: Ephrin type-B receptor 1 (Homo sapiens) (UniProt P54762); assay: Inhibition of human EphB1 kinase assessed as residual enzyme activity at 0.1 uM
[8] = biological target: Serine/threonine-protein kinase 4 (MST1/STK4) (Homo sapiens) (UniProt Q13043); assay: Inhibition of human MST1 kinase assessed as residual enzyme activity at 0.1 uM
[9] = biological target: Protein kinase C alpha type (Homo sapiens) (UniProt P17252); assay: Inhibition of human PKCalpha assessed as residual enzyme activity at 0.1 uM
[10] = biological target: Macrophage colony-stimulating factor 1 receptor (Homo sapiens) (UniProt P07333); assay: Inhibition of human Fms kinase assessed as residual enzyme activity at 0.1 uM
[11] = biological target: Misshapen-like kinase 1 (Homo sapiens) (UniProt Q8N4C8); assay: Inhibition of human MINK assessed as residual enzyme activity at 0.1 uM
[12] = biological target: Ribosomal protein S6 kinase alpha-1 (Homo sapiens, UniProt Q15418); assay: Inhibition of human Rsk1 kinase assessed as residual enzyme activity at 0.1 uM
[13] = biological target: SRSF protein kinase 1 (Homo sapiens) (UniProt Q96SB4); assay: Inhibition of human SRPK1 kinase assessed as residual enzyme activity at 0.1 uM
[14] = biological target: Interleukin-1 receptor-associated kinase 1 (Homo sapiens) (UniProt P51617); assay: Inhibition of human IRAK1 kinase assessed as residual enzyme activity at 0.1 uM
[15] = biological target: Mitogen-activated protein kinase 10 (Homo sapiens) (UniProt P53779); assay: Inhibition of human JNK3 kinase assessed as residual enzyme activity at 0.1 uM
[16] = biological target: MAP kinase-activated protein kinase 2 (Homo sapiens) (UniProt P49137); assay: Inhibition of human MAPKAP-K2 kinase assessed as residual enzyme activity at 0.1 uM
[17] = biological target: Tyrosine-protein kinase Fer (Homo sapiens) (UniProt P16591); assay: Inhibition of human Fer kinase assessed as residual enzyme activity at 0.1 uM
[18] = biological target: NUAK family SNF1-like kinase 1 (Homo sapiens) (UniProt O60285); assay: Inhibition of human ARK5 kinase assessed as residual enzyme activity at 0.1 uM
[19] = biological target: CDK6/cyclin D3 (Homo sapiens) (UniProt P30281+Q00534); assay: Inhibition of CDK6/CyclinD3 assessed as residual enzyme activity at 1 uM; type: protein-complex assay
[20] = biological target: Tyrosine-protein kinase ZAP-70 (Homo sapiens) (UniProt P43403); assay: Inhibition of human ZAP70 kinase assessed as residual enzyme activity at 0.1 uM
[21] = biological target: Inhibitor of nuclear factor kappa-B kinase subunit alpha (Homo sapiens) (UniProt O15111); assay: Inhibition of human IKKalpha kinase assessed as residual enzyme activity at 0.1 uM
[22] = biological target: Mitogen-activated protein kinase kinase kinase 9 (Homo sapiens) (UniProt P80192); assay: Inhibition of human MLK1 kinase assessed as residual enzyme activity at 0.1 uM
[23] = biological target: Tyrosine-protein kinase Lyn (Homo sapiens) (UniProt P07948); assay: Inhibition of human Lyn kinase assessed as residual enzyme activity at 0.1 uM
[24] = biological target: Protein kinase C gamma type (Homo sapiens) (UniProt P05129); assay: Inhibition of human PKCgamma kinase assessed as residual enzyme activity at 0.1 uM
[25] = biological target: Tyrosine-protein kinase receptor UFO (Homo sapiens) (UniProt P30530); assay: Inhibition of human Axl kinase assessed as residual enzyme activity at 0.1 uM
HCT-116 [26] = assay: Antitumor activity in human HCT116 cells xenografted athymic mouse assessed as growth inhibition at 2.5 mg/kg, po qd; type: functional; details: read-out: TGI
HCT-116 [27] = assay: Antitumor activity in human HCT116 cells xenografted athymic mouse assessed as growth inhibition at 5 mg/kg, po qd; type: functional; details: read-out: TGI
[28] = biological target: Ephrin type-A receptor 1 (Homo sapiens) (UniProt P21709); assay: Inhibition of human EphA1 kinase assessed as residual enzyme activity at 0.1 uM
HCT-116 [29] = assay: Antiproliferative activity against human HCT116 cells
[30] = biological target: ALK tyrosine kinase receptor (Homo sapiens) (UniProt Q9UM73); assay: Inhibition of human ALK assessed as residual enzyme activity at 0.1 uM
[31] = biological target: Inhibitor of nuclear factor kappa-B kinase subunit beta (Homo sapiens) (UniProt O14920); assay: Inhibition of human IKK-beta kinase assessed as residual enzyme activity at 0.1 uM
[32] = biological target: Tyrosine-protein kinase ABL1 (Homo sapiens) (UniProt P00519); assay: Inhibition of Abl at assessed as residual enzyme activity at 1 uM
[33] = biological target: BDNF/NT-3 growth factors receptor (Homo sapiens) (UniProt Q16620); assay: Inhibition of human TrkB kinase assessed as residual enzyme activity at 0.1 uM
[34] = biological target: Cyclin-dependent kinase 3 (Homo sapiens) (UniProt Q00526); assay: Inhibition of CDK3/CyclinE assessed as residual enzyme activity at 1 uM
[35] = biological target: Myotonin-protein kinase (Homo sapiens) (UniProt Q09013); assay: Inhibition of human DMPK assessed as residual enzyme activity at 0.1 uM
Homo sapiens [36] = species on record: Homo sapiens; assay: Inhibition of human PKA assessed as residual enzyme activity at 0.1 uM
[37] = biological target: Platelet-derived growth factor receptor alpha (Homo sapiens) (UniProt P16234); assay: Inhibition of human PDGFRalpha assessed as residual enzyme activity at 0.1 uM
[38] = biological target: Cyclin-dependent kinase 7 (Homo sapiens) (UniProt P50613); assay: Inhibition of CDK7/CyclinH/MAT1 at assessed as residual enzyme activity at 1 uM
HT-29 = assay: Antiproliferative activity against human HT29 cells; type: functional, cell-based
Procedure, shortened: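 HCT116, HT29 or MCF7 cells were seeded on day 0 in 1:1 Ham's F12/DMEM-high glucose with 10% FBS and 2 mM L-glutamine, then kept overnight at 37 °C in 5% CO2. On day 1, inhibitor in DMSO, diluted 20-fold in serum- and glutamine-free medium, was added. Viability was read on day 4 as total ATP by CellTiter-Glo luminescence.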

Chain of Macrophage colony-stimulating factor 1 receptor (Homo sapiens) (P07333 whole entry): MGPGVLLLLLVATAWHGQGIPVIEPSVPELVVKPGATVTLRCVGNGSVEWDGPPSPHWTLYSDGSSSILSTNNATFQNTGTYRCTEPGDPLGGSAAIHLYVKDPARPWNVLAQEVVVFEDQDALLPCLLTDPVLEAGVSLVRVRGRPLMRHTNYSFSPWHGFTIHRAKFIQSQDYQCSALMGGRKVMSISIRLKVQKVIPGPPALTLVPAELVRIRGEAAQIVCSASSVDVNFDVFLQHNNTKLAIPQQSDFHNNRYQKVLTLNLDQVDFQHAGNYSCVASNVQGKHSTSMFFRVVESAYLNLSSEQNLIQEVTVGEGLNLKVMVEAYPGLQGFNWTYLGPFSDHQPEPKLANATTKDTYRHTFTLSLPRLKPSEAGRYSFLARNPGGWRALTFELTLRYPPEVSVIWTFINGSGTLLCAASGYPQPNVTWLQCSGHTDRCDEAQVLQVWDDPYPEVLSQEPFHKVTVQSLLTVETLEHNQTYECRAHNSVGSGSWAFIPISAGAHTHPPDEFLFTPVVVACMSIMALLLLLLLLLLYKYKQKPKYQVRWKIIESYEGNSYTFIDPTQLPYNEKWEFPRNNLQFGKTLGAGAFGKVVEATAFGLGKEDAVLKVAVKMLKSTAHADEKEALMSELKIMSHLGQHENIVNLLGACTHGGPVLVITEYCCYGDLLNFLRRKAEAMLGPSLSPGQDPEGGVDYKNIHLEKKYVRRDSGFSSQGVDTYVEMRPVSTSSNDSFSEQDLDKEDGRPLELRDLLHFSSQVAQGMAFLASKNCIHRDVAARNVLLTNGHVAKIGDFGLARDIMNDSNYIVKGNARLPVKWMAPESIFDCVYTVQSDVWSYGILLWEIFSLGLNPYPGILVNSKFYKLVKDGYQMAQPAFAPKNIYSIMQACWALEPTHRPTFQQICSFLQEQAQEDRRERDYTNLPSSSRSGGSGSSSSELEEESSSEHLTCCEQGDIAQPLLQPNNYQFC
Chain of Serine/threonine-protein kinase 4 (MST1/STK4) (Homo sapiens) (Q13043 whole entry, looked up): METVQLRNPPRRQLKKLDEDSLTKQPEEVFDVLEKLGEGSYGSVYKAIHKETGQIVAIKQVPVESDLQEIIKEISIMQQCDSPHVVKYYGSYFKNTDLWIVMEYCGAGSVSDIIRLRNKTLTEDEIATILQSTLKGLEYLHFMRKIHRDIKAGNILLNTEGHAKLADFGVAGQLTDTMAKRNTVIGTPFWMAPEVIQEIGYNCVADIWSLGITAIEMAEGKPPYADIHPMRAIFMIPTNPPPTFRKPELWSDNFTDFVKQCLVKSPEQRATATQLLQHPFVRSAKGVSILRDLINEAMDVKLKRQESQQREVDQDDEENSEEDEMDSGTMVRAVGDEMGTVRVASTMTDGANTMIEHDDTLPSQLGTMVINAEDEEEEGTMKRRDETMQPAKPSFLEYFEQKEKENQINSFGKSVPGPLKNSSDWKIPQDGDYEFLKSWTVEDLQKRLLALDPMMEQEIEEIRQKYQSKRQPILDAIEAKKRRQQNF
Chain of Inhibitor of nuclear factor kappa-B kinase subunit alpha (Homo sapiens) (O15111 whole entry): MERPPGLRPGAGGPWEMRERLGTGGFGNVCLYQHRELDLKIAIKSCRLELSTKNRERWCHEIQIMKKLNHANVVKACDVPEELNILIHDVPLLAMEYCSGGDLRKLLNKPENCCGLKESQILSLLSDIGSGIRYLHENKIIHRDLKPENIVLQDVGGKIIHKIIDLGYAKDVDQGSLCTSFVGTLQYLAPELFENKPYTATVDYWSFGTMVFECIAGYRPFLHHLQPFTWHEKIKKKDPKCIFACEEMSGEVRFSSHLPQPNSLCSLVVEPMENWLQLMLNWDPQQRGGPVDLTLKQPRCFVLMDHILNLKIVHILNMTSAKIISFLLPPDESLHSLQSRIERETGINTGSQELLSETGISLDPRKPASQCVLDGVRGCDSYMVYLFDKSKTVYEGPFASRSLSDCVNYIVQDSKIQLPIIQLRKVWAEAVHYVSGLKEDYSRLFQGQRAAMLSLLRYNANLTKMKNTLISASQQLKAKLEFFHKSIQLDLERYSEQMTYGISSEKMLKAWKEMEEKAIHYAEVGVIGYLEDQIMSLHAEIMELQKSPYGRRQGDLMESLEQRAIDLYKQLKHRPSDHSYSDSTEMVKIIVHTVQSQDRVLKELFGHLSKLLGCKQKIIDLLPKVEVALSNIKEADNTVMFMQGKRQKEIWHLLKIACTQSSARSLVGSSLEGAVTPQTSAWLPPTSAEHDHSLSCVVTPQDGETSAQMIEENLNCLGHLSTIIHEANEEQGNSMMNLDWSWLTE
Chain of Serine/threonine-protein kinase MARK2 (Homo sapiens) (Q7KZI7 whole entry): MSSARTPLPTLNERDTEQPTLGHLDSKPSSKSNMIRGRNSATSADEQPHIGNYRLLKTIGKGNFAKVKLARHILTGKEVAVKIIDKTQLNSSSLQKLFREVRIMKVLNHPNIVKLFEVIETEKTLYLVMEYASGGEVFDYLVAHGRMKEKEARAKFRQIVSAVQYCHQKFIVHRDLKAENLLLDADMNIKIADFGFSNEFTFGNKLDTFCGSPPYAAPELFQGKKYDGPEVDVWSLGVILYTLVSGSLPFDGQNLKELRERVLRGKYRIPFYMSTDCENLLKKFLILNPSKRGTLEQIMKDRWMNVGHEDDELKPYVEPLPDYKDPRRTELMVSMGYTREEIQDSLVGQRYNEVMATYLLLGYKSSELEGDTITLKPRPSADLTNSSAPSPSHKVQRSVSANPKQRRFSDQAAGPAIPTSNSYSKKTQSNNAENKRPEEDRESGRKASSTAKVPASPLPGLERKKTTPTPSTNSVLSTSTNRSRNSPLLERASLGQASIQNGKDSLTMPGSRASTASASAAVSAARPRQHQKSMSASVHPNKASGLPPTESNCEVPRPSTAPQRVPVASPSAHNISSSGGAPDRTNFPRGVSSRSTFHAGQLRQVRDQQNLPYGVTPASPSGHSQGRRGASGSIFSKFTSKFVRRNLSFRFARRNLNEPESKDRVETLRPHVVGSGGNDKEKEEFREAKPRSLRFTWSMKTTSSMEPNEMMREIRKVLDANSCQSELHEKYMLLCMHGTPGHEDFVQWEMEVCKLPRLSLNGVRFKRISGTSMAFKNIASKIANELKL
Chain of SRSF protein kinase 1 (Homo sapiens) (Q96SB4 whole entry): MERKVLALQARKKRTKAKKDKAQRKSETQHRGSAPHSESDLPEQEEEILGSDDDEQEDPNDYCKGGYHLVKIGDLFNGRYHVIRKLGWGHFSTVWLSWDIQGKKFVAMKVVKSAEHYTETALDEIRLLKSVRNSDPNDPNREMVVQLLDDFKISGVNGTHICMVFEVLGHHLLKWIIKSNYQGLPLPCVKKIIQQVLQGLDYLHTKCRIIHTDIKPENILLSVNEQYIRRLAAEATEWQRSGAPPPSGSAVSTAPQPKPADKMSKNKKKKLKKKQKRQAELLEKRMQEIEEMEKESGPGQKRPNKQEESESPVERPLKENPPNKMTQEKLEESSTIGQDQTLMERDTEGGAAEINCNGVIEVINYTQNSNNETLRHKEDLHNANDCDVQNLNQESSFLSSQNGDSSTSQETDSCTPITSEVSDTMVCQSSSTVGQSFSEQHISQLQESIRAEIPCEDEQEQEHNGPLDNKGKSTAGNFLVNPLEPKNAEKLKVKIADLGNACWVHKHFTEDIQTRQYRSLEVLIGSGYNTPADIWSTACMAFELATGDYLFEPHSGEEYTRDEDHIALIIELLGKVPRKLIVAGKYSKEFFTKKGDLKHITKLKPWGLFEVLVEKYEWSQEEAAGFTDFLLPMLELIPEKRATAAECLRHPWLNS
Chain of Platelet-derived growth factor receptor alpha (Homo sapiens) (P16234 whole entry): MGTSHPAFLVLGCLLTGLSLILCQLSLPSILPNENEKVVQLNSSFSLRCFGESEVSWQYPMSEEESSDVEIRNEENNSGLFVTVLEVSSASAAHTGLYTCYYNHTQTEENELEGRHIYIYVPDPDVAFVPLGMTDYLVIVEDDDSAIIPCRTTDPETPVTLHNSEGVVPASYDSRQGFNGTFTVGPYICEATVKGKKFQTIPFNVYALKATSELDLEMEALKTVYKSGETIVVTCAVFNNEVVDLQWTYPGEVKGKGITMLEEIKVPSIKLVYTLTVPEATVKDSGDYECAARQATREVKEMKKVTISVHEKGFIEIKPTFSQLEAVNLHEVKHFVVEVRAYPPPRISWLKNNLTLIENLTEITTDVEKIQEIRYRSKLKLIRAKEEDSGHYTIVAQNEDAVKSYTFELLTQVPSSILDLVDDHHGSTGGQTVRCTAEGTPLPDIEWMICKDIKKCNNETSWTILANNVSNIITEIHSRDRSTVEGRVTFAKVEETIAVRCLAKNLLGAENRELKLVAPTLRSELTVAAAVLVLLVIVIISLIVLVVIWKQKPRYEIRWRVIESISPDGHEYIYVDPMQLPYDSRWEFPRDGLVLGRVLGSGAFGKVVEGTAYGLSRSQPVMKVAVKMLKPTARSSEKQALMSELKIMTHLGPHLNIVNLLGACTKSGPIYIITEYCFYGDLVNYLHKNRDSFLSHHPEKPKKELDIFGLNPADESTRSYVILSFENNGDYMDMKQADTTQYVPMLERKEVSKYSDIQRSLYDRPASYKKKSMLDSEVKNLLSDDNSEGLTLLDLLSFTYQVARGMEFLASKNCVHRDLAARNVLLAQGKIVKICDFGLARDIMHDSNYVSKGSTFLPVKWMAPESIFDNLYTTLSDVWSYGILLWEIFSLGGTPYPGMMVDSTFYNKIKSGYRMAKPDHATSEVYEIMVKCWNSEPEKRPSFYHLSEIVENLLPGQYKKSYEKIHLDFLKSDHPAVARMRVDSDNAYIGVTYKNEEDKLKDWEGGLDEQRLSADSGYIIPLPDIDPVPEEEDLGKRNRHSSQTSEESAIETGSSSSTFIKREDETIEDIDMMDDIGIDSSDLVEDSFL
Chain of Serine/threonine-protein kinase Nek6 (Homo sapiens) (Q9HC98 whole entry): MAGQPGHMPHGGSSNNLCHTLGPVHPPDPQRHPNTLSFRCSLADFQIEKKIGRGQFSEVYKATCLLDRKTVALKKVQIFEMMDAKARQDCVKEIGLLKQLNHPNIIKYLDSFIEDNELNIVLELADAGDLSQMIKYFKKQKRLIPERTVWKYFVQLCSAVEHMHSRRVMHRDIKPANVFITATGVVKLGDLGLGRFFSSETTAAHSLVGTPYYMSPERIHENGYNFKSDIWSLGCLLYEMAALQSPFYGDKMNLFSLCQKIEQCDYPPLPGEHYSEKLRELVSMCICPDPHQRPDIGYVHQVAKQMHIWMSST

Activity [1]: 68%
Activity [2]: 81%
Activity [3]: 42%
Activity [4]: 95%
Activity (Homo sapiens [5]): 113%
Activity [6]: 96%
Activity [7]: 58%
Activity [8]: 49%
Activity [9]: 103%
Activity [10]: 2%
Activity [11]: 110%
Activity [12]: 29%
Activity [13]: 104%
Activity [14]: 93%
Activity [15]: 101%
Activity [16]: 104%
Activity [17]: 53%
Activity [18]: 9%
Activity [19]: 103%
Activity [20]: 127%
Activity [21]: 110%
Activity [22]: 16%
Activity [23]: 60%
Activity [24]: 100%
Activity [25]: 66%
Activity [28]: 79%
IC50 (HCT-116 [29]): 70 nM
Activity [30]: 23%
Activity [31]: 114%
Activity [32]: 10%
Activity [33]: 5%
Activity [34]: 106%
Activity [35]: 97%
Activity (Homo sapiens [36]): 99%
Activity [37]: 91%
Activity [38]: 82%
IC50 (HT-29): 70 nM
SMILES: CCN1C(=O)C(C)(C)c2cc3[nH]c4c(c3cc21)CCCc1c(C)n[nH]c1-4
inhibition in vivo at 2.5 mg/kg (HCT-116 [26]): 82%
inhibition in vivo at 5 mg/kg (HCT-116 [27]): 92%
